In ChEMBL document CHEMBL1148715, “Liver-targeted prodrugs of 2'-C-methyladenosine for therapy of hepatitis C virus infection” (J Med Chem, 2007):
≈ marks a conversion by molar mass, not a printed value.

Tests used:
[1] = tested on: Liver; assay: Drug level in Sprague-Dawley rat liver at 50 mg/kg, po after 3 hrs; assay type: ADME, organism-based; design: dose 50 mg/kg, route oral; conditions: in vivo
Procedure, shortened: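 Sprague–Dawley rats dosed by oral gavage in PEG-400. Liver (~1 g) taken at 3 h, snap-frozen, then homogenized in 3 volumes ice-cold 70% methanol with 20 mM EDTA/EGTA. Clarified supernatant dried and reconstituted. NTP measured by ion-pair LC-MS/MS ([…]/78.8) against a 0.01–30 μM 2'-C-methyl-ATP calibration curve; reported as nmol/g liver.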

[2] = tested on: Hepatocyte; assay: Activation of prodrug to corresponding nucleoside triphosphate in Sprague-Dawley rat hepatocytes at 25 uM after 2 hrs; assay type: cell-based
Procedure, shortened: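 Freshly isolated hepatocytes from fed Sprague–Dawley rats (250–300 g), >85% trypan blue viable, 20 mg/mL wet weight. Incubated 2 h at 37 °C in Krebs–bicarbonate buffer with 20 mM glucose and 1 mg/mL BSA; compound added from DMSO stock. Extract reconstituted in water; 2'-C-methyl-ATP measured by LC-MS/MS against an authentic triphosphate standard.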

[3] = Chemical stability at pH 7.0; assay type: physicochemical; conditions: buffer
Procedure, shortened: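 Half-life measured in pH 7 buffer at 25 °C.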

[4] = Aqueous solubility of the compound; assay type: physicochemical
[5] = Oral bioavailability in Sprague-Dawley rat; assay type: ADME, organism-based; conditions: in vivo
Procedure, shortened: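 Rats given the prodrug iv (10 mg/kg) and orally (50 mg/kg, PEG-400; fasted, food returned a few hours after dosing). Liver NTP followed over time by LC-MS/MS. Bioavailability taken as the ratio of liver NTP AUC, oral versus iv.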

[6] = Solubility in citrate buffer at pH 5.1; assay type: physicochemical

| SMILES | Activity [1] | Activity [2] | also measured |
| --- | --- | --- | --- |
| CCCCCOC(=O)Nc1ncnc2c1ncn2[C@@H]1O[C@H](COP2(=O)OCCC(c3cccc(Cl)c3)O2)[C@@H](O)[C@@]1(C)O (some centres not stated) | 1.6 nmol/g | 73 nmol/g | – |
| C[C@@]1(O)[C@H](O)[C@@H](COP2(=O)OCC[C@@H](c3cccc(Cl)c3)O2)O[C@H]1n1cnc2c(N)ncnc21 (some centres not stated) | 2.9 nmol/g | 389 nmol/g | – |
| C[C@@]1(O)[C@H](O)[C@@H](COP2(=O)OCCC(c3cncc(Br)c3)O2)O[C@H]1n1cnc2c(N)ncnc21 (some centres not stated) | – | 194 nmol/g | – |
| C[C@@]1(O)[C@H](O)[C@@H](COP2(=O)OCCC(c3cccc(F)c3)O2)O[C@H]1n1cnc2c(N)ncnc21 (some centres not stated) | 4.1 nmol/g | 328 nmol/g | – |
| C[C@@]1(O)[C@H](O)[C@@H](COP2(=O)OCCC(c3ccc(Cl)c(F)c3)O2)O[C@H]1n1cnc2c(N)ncnc21 (some centres not stated) | – | 328 nmol/g | – |
| Cc1cncc(C2CCOP(=O)(OC[C@H]3O[C@@H](n4cnc5c(N)ncnc54)[C@](C)(O)[C@@H]3O)O2)c1 (some centres not stated) | – | 73 nmol/g | – |
| C[C@@]12OC(=O)O[C@@H]1[C@@H](COP1(=O)OCC[C@@H](c3cccc(Cl)c3)O1)O[C@H]2n1cnc2c(N)ncnc21 (some centres not stated) | 29.2 nmol/g | 296 nmol/g | – |
| C[C@@]1(O)[C@H](O)[C@@H](COP2(=O)OCCC(c3cccc(C#N)c3)O2)O[C@H]1n1cnc2c(N)ncnc21 (some centres not stated) | – | 137 nmol/g | – |
| C[C@@]1(O)[C@H](O)[C@@H](COP2(=O)OCCC(c3ccc(C#N)cc3)O2)O[C@H]1n1cnc2c(N)ncnc21 (some centres not stated) | – | 41 nmol/g | – |
| C[C@@]12OC(=O)O[C@@H]1[C@@H](COP1(=O)OCCC(c3cccc(F)c3)O1)O[C@H]2n1cnc2c(N)ncnc21 (some centres not stated) | 22.9 nmol/g | 313 nmol/g | – |
| C[C@@]1(O)[C@H](O)[C@@H](COP2(=O)OCCC(c3ccc(Cl)c(Cl)c3)O2)O[C@H]1n1cnc2c(N)ncnc21 (some centres not stated) | 2 nmol/g | 396 nmol/g | – |
| C[C@@]1(O)[C@H](O)[C@@H](COP2(=O)OCCC(c3cc(Cl)cc(Cl)c3)O2)O[C@H]1n1cnc2c(N)ncnc21 (some centres not stated) | 2.4 nmol/g | 585 nmol/g | – |
| C[C@@]12OC(=O)O[C@@H]1[C@@H](COP1(=O)OCCC(c3cc(F)cc(F)c3)O1)O[C@H]2n1cnc2c(N)ncnc21 (some centres not stated) | 11.2 nmol/g | 113 nmol/g | – |
| C[C@@]1(O)[C@H](O)[C@@H](COP2(=O)OCCC(c3cccc(F)c3F)O2)O[C@H]1n1cnc2c(N)ncnc21 (some centres not stated) | 8.2 nmol/g | 323 nmol/g | – |
| C[C@@]1(O)[C@H](O)[C@@H](COP2(=O)OCCC(c3cccnc3)O2)O[C@H]1n1cnc2c(N)ncnc21 (some centres not stated) | – | 73 nmol/g | – |
| COc1cc(C2CCOP(=O)(OC[C@H]3O[C@@H](n4cnc5c(N)ncnc54)[C@](C)(O)[C@@H]3O)O2)ccn1 (some centres not stated) | – | 93 nmol/g | – |
| C[C@@]12OC(=O)O[C@@H]1[C@@H](COP1(=O)OCCC(c3ccc(Cl)c(Cl)c3)O1)O[C@H]2n1cnc2c(N)ncnc21 (some centres not stated) | 11.8 nmol/g | 97 nmol/g | – |
| C[C@@]12OC(=O)O[C@@H]1[C@@H](COP1(=O)OCCC(c3cc(Cl)cc(Cl)c3)O1)O[C@H]2n1cnc2c(N)ncnc21 (some centres not stated) | 5 nmol/g | 49 nmol/g | – |
| CC(C)[C@H](N)C(=O)O[C@@H]1[C@@H](COP2(=O)OCCC(c3cccc(Cl)c3)O2)O[C@@H](n2cnc3c(N)ncnc32)[C@]1(C)O (some centres not stated) | 3.1 nmol/g | 117 nmol/g | – |
| C[C@@]12OC(=O)O[C@@H]1[C@@H](COP1(=O)OCC[C@@H](c3ccncc3)O1)O[C@H]2n1cnc2c(N)ncnc21 (some centres not stated) | 28.3 nmol/g | 185 nmol/g | half-life [3]: 13 h; solubility [4]: 450 µg/mL (≈ 892 µM); bioavailability [5]: 39%; solubility [6]: 450 µg/mL (≈ 892 µM) |
| C[C@@]1(O)[C@H](O)[C@@H](COP2(=O)OCCC(c3cc(F)ccc3F)O2)O[C@H]1n1cnc2c(N)ncnc21 (some centres not stated) | – | 139 nmol/g | – |
| C[C@@]1(O)[C@H](O)[C@@H](COP2(=O)OCCC(c3ccccc3Br)O2)O[C@H]1n1cnc2c(N)ncnc21 (some centres not stated) | – | 122 nmol/g | – |
| C[C@@]1(O)[C@H](O)[C@@H](COP2(=O)OCCC(c3cc(F)cc(F)c3)O2)O[C@H]1n1cnc2c(N)ncnc21 (some centres not stated) | 4.1 nmol/g | 250 nmol/g | – |
| C[C@@]1(O)[C@H](O)[C@@H](COP2(=O)OCCC(c3ccccn3)O2)O[C@H]1n1cnc2c(N)ncnc21 (some centres not stated) | – | 93 nmol/g | – |
| C[C@@]1(O)[C@H](O)[C@@H](COP2(=O)OCCC(c3cc(F)ccc3Br)O2)O[C@H]1n1cnc2c(N)ncnc21 (some centres not stated) | – | 72 nmol/g | – |
| C[C@@]1(O)[C@H](O)[C@@H](COP2(=O)OCCC(c3cccc(Br)c3)O2)O[C@H]1n1cnc2c(N)ncnc21 (some centres not stated) | – | 99 nmol/g | – |
| C[C@@]1(O)[C@H](O)[C@@H](CO)O[C@H]1n1cnc2c(N)ncnc21 | – | 209 nmol/g | – |
| C[C@@]1(O)[C@H](O)[C@@H](COP2(=O)OCC[C@@H](c3ccncc3)O2)O[C@H]1n1cnc2c(N)ncnc21 (single isomer, unassigned) | 3.6 nmol/g | 47 nmol/g | – |
